Compound activity as filed in PubChem BioAssay.
Hits are enriched below; roughly 5.1% of the tested compounds scored in any of these assays.
STAT3 inh: IL-6 driven STAT3 reporter inhibitors, primary screen, U3A cells, luciferase, luminescence, MLSCN library; IL-6 STAT3-luciferase reporter; host cell line lacks STAT1; inhibition, % at 5.5 µM; 190,000 compounds, 0.89% hits;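 active = inhibition above the mean inhibition across all screened compounds plus 3 SD, cut at about 44% in these data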
STAT3 activator: IL-6 driven STAT3 reporter potentiators, primary screen, U3A cells, luciferase, luminescence, MLSCN library. IL-6 STAT3-luciferase reporter; 100% = signal with IL-6 EC80 alone. 190,000 compounds, 0.91% hits. AID 871, 2007. activation (% of control), % at 5.6 µM;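 active = activation above the screen-wide mean of compound activation plus 3 SD, cut at about 130% in these data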
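Material: STAT3-luciferase reporter U3A cells; Probe or stimulus: IL-6 (33 ng/mL); Incubation: compound pre-incubation 1 h before IL-6, then 6 h stimulation at 37 °C; Technique: luminescence from STAT3-driven luciferase reporter; Evaluation: % activation versus median of IL-6-stimulated wells; Controls: IL-6-only high control.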
APP 5'UTR act: activators of APP 5'UTR luciferase reporter, primary screen, SH-SY5Y cells; SH-SY5Y APP 5'UTR luciferase reporter, luminescence; zero percent = DMSO vehicle wells; activation, % at 2 µM; 190,000 compounds, 1% hits;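 active = activation above a set limit, based on mean plus 3 SD of controls, cut at about 140% in these data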
STAT1 act: STAT1 signaling activators, primary screen, cell-based, HTS, luciferase reporter. NIH 3T3 STAT1-luciferase reporter, IFN-gamma, luminescence; 100% = IFN-gamma alone, no compound. activation (% of control), % at 5.5 µM. 200,000 compounds, 2.6% hits. AID 932, 2007;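 active = activation above the screen-wide mean activation plus 3 SD, cut at about 130% in these data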
STAT1 blocker: STAT1 signaling inhibitors, primary screen, cell-based, HTS, luciferase reporter. NIH 3T3 STAT1-luciferase reporter, IFN-gamma, luminescence. inhibition, % at 5.5 µM. 200,000 compounds, 0.35% hits;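 active = inhibition above a set limit, the mean inhibition across all tested compounds plus 3 SD, cut at about 34% in these data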
NF-kB neuron act: activators of NF-kB expression in neurons, primary screen, cell-based, HTS. human neuronal cells, NF-kB reporter expression; active compounds read high. fold change at 12.5 µM. 190,000 compounds, 1.6% hits; in the data active = fold change above about 3.3
Of the large screens only hits and unclear results are named; the others gave an inactive call.

Cc1ccccc1-c1nc(Cc2ccccc2)no1	STAT1 act 139.8
Cc1c(C(=O)C(=O)NCc2cccs2)c2ccccc2n1C	none
CCOc1ccc(NC(=O)COc2ccccc2)c([N+](=O)[O-])c1	STAT1 act 148, NF-kB neuron act 4.1
O=C(NCCNc1ccc([N+](=O)[O-])cc1)c1ccccc1Br	none
O=C(O)CSCCC(=O)Nc1ccc(F)cc1	none
O=c1c2c3c(sc2ncn1/N=C/c1cccnc1)CCCC3	STAT1 act 139
Cc1ccnc(N2C(=O)c3ccccc3C2O)c1 (stereo unspecified)	APP 5'UTR act 152.7
O=C(CCN1C(=O)c2ccccc2C1=O)Nc1ccc(-c2nc3ccccc3s2)cc1	APP 5'UTR act 136, STAT1 act 142
N#C/C(=C/c1ccc(N2CCCCC2)o1)c1cccc(F)c1	STAT3 activator 136.0, STAT1 act 144.9
Cc1ccccc1C(=O)O/N=C(\N)c1ccncc1	STAT1 act 133
CCC(=O)Nc1nc2ccc3nc(C)sc3c2s1	STAT1 act 149, NF-kB neuron act 3.5
CCOC(=O)/C(C#N)=C\C1=C(N2CCCC2)CC(C)(CC)OC1 (stereo unspecified)	none (no result: APP 5'UTR act)
CCOC(=O)c1c(C)oc2c1c(C(c1cccnc1)N1CCCCC1)c(O)c1ccccc12 (stereo unspecified)	NF-kB neuron act 6.57
O=C(c1cnc(-c2ccc(Cl)cc2)s1)c1ccc(Cl)cc1Cl	none
COC(=O)Cc1ccc(NC(=O)c2ccc(Br)o2)cc1	none
COc1ccccc1-c1nc(-c2ccccn2)no1	STAT3 inh 75.0, STAT1 blocker 35.6
Cn1nc(Oc2ncc(C(F)(F)F)cc2Cl)cc1C(F)(F)F	none
CC(C)(C)NC(=O)C(=O)N/N=C/c1ccc(Br)cc1	none
c1ccc(-c2csc(-c3cccnc3)n2)cc1	STAT1 act 132
CN(c1ccc(C(=O)NCCSC(C)(C)C)cc1)S(=O)(=O)c1ccccc1	none
COc1ccc(/C=C/C(=O)c2ccc[nH]2)cc1OC	STAT1 act 130
Cc1[nH]n(-c2cccc(Cl)c2)c(=O)c1C=NCc1ccco1	APP 5'UTR act 144.6, NF-kB neuron act 6.74
CCC(=O)Nc1ccc2c(c1)C(=O)c1ccccc1C2=O	STAT1 act 148.4, NF-kB neuron act 4.17
Cc1ccc(NC(=O)N2CCN(Cc3ccc4c(c3)OCO4)CC2)cc1	none
COc1cccc(OC)c1C(=O)Nc1ccc2c(c1)Cc1ccccc1-2	none
COc1cccc(Nc2nc3ccc(OC)cc3s2)c1	APP 5'UTR act 195, STAT1 act 129, NF-kB neuron act 4.7
CCC(NC(=O)Nc1nnc(C(F)(F)F)s1)(C(F)(F)F)C(F)(F)F	STAT3 inh 99.2, STAT1 blocker 61.0
CCc1nc2cc([N+](=O)[O-])c([N+](=O)[O-])cc2[nH]1	none
COc1ccc(COc2ccccc2C(=O)Nc2ccccn2)cc1[N+](=O)[O-]	none
CC1CCN(C(=O)CCc2nnc(-c3ccccc3)o2)CC1	STAT1 act 135
CCCC[n+]1c(-c2ccc(Cl)cc2Cl)csc1Nc1ccccc1	none
COc1ccc(C2=Nn3c(nnc3-c3ccccc3)SC2)cc1OC	STAT3 activator 134.1
COc1nc(C)ccc1-c1noc(-c2ccco2)n1	APP 5'UTR act 181.9, STAT1 act 140.3, NF-kB neuron act 4.6
Brc1ccc(OCc2cn3ccccc3n2)cc1	APP 5'UTR act 139.7, STAT1 act 146.6, NF-kB neuron act 4.59
CN(C)c1ccc(-c2noc(-c3ccccc3O)n2)cc1	APP 5'UTR act 144.0
CC(C)C1=NOC(C(=O)N2CCC(N3CCC(C(=O)N4CCOCC4)CC3)CC2)C1 (stereo unspecified)	none
COc1cccc(CN2CCC(C(=O)N3CCN(c4ccccc4F)CC3)CC2)c1OC	none
COc1ccc2oc(=Nc3cccc(F)c3)c(C(N)=O)cc2c1	none
COc1ccc(C(=O)N/C(=C\c2ccco2)C(=O)NC2CCS(=O)(=O)C2)cc1 (stereo unspecified)	none
COC(=O)CS(=O)(=O)c1ccc(C)cc1	none
Cc1ccccc1NC(=O)/C=C/c1ccc([N+](=O)[O-])s1	NF-kB neuron act 9.78
COc1ccc(N2CCN(C(C)C(=O)N3CC(C)OC(C)C3)CC2)cc1 (stereo unspecified)	none
Cc1ccc(-c2noc(-c3ccccc3Br)n2)cc1	APP 5'UTR act 195.1, STAT1 act 133.4, NF-kB neuron act 5.9
Cc1cc(NC2CCCCC2)n2c(n1)nc1ccccc12	NF-kB neuron act 5.4
Nc1[nH]nc2c1NN(c1ccc(Cl)cc1Cl)N2	none
CC(C)(C=O)C1=CC(=O)c2ccccc2C1=O	STAT3 activator 139.1
O=C(Nc1ccc(F)cc1)C1CCCCC1	none
COc1cccc(N2CCN(c3ncnc4c3[nH]c3ccc(F)cc34)CC2C)c1 (stereo unspecified)	STAT3 inh 75.1, STAT1 blocker 67.7
COc1cccc(C(=O)N/N=C/C(Br)=C/c2ccccc2)c1	none
CN1CCN(CC(=O)Nc2ccccc2[N+](=O)[O-])CC1	NF-kB neuron act 5.49
COc1nc(C)ccc1-c1noc(-c2ccccn2)n1	NF-kB neuron act 4.22
Cc1ccc(NC(=S)Nc2ccc3cn[nH]c3c2)c(C)c1	none
CN(c1ccccc1)S(=O)(=O)c1ccc(NC(=O)c2ccco2)cc1	STAT1 act 132.2
COc1cc2c(=O)n(CCC(=O)NCC3CCCO3)c(=O)n(CC(=O)c3ccc(Cl)cc3)c2cc1OC (stereo unspecified)	none
COc1ccc2cc(C(=O)NCc3ccco3)c(=O)oc2c1	NF-kB neuron act 3.9
C#Cc1ccc([C@H]2C=C(C(=O)N3CCOCC3)O[C@@H](OCc3ccc(CO)cc3)C2)cc1	none (no result: STAT3 inh, STAT3 activator)
CC(=O)c1cccc(NC(=O)c2ccc(C(=O)Nc3cccc(C(C)=O)c3)nc2)c1	none
Cc1cc(C)cc(NC(=O)/C=C/c2ccc([N+](=O)[O-])s2)c1	none
c1ccc(-c2nccc(-c3ccco3)n2)nc1	none
c1ccc2c(-c3cn4ccccc4n3)c[nH]c2c1	APP 5'UTR act 149, STAT1 act 150, NF-kB neuron act 3.4
CC(=O)c1cccc(CN2CCN(C(C)C)C(CCO)C2)c1 (stereo unspecified)	none (no result: NF-kB neuron act)
CC(C)(C)NC(=O)C(c1ccc(F)cc1)N(Cc1ccccc1Cl)C(=O)c1ccn[nH]1 (stereo unspecified)	none
CCC(CC)C(=O)c1c[nH]c(C(=O)NN)c1	none
CCCNS(=O)(=O)c1cccc(C(=O)NC2CCCc3ccccc32)c1 (stereo unspecified)	none
Cc1cccc(NC(=O)Cc2coc3ccc4ccccc4c23)n1	none
Cc1ccc(Cn2cnc3c(cnn3-c3ccc(F)cc3)c2=O)cc1	none
NC(=O)CSCc1nc2ccccc2s1	STAT3 activator 135
O=C1C2C3C=CC(C3)C2C(=O)N1c1ccncc1 (stereo unspecified)	none
